In the library only some 3.4% were active in any assay of this set; here they are far more common.
Efa HMGR inh: blocks class II HMG-CoA reductase of Enterococcus faecalis. inhibition, % at 10 µM. AID 1066. actives 0.41% (n = 190,000). purified E. faecalis HMGR, NADPH absorbance 340 nm kinetic;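 active = inhibition above a set limit, the median over all tested compounds plus 3 SD, cut at about 9.5% in these data; inconclusive = no clear call, values can overlap the other calls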;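 note: enzyme runs in reverse so mevalonate oxidation gives rising NADPH absorbance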
Wee1 stabilizer: inhibitors of human Wee1 degradation | actives 1.2% (n = 220,000) | HeLa Luc-Wee1K328M stability, luciferase luminescence; 100% = proteasome inhibitor MG132 effect | P30291 | reporter increase, % at 5 µM;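 active = activation above the mean of all tested compounds plus 3 SD, set per screening run, cut at about 8.8% in these data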;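 note: cells exposed to compound for 20 h before luminescence read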
Runt-SMMHC FRET: inhibitors of human RUNX1 Runt domain binding to CBFb-SMMHC; Q01196+Q13951; Cerulean-Runt/Venus-CBFb-SMMHC FRET ratio 530/480, 1 h; inhibition, % at 20 µM; actives 0.74% (n = 220,000);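 active = mean inhibition across duplicate retests at 20 µM reaching about 50%, limit read from the data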;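 note: inhibitors lower the FRET ratio by blocking Runt binding to CBFb-SMMHC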
RanGTP-Impb inh: disruptors of Ran-importin-beta complex formation – biochemical, FRET, CFP-Ran, YFP-importin-beta, homogeneous, primary screen | cell-free CFP-Ran/YFP-importin-beta FRET ratio | AID 2216 | inhibition, % (no concentration beside the values) | actives 1.1% (n = 300,000);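 active = more than half of the replicate wells show a fall in the fluorescence ratio signal beyond about 16%, limit read from the data, passing the limit was not always enough; inconclusive = exactly half of the replicate wells pass the set limit; inactive = fewer than half of replicates pass the limit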
PHOSPHO1 inh: PHOSPHO1 (human) inhibition; Q8TCT1; recombinant PHOSPHO1, absorbance phosphatase assay; inhibition, % at 13.3 µM; actives 1.1% (n = 290,000); AID 1565; in the data active = inhibition above about 60%
Target sequence (Q8TCT1 whole entry, looked up): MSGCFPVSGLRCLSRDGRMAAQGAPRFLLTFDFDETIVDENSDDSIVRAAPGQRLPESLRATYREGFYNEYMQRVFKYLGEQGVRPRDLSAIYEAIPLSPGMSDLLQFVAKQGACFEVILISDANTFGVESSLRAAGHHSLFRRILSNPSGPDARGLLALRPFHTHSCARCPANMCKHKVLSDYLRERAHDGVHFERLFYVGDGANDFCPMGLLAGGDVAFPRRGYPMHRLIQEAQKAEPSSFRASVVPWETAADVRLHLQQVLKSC
Runt-CBFb FRET: Runt domain-CBFb interaction inhibition. inhibition, % at 20 µM. Cerulean-Runt/Venus-CBFb FRET ratio 530/480, 1 h. actives 0.46% (n = 220,000). AID 1496;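 active = inhibition over about 50% at 20 µM in the single-dose screen, limit read from the data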
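Doses: 20 µM compound in 1% DMSO | Material: Cerulean-labeled Runt domain protein | Amount: Each fluorescent fusion protein 100 nM | Schedule: Two 1 h room-temperature incubations shielded from light | Measured by: FRET fluorescence | Evaluation: Loss of energy transfer signal | Controls: Unlabeled CBFb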
Large screens that a line does not name were inactive.

Cc1ccc(C)c(N(C(=O)c2snc(C(N)=O)c2N)C(C(=O)NCC2CCCO2)c2ccc(C)o2)c1 (centres undefined)	none (no result: Efa HMGR inh, Wee1 stabilizer, Runt-SMMHC FRET, Runt-CBFb FRET)
CC(C)NC(=O)CSc1nc2ccccc2n1CC(=O)N(C(C)C)C(C)C	Efa HMGR inh 23
CC(=O)N1CCc2c(sc(NC(=O)CS(=O)(=O)c3ccc(F)cc3)c2C(N)=O)C1	RanGTP-Impb inh 21 (no result: Efa HMGR inh, Wee1 stabilizer, Runt-SMMHC FRET, PHOSPHO1 inh, Runt-CBFb FRET)
Cc1cc(C)cc(NC(=O)c2cccc(C(=O)Nc3cc(C)cc(C)c3)n2)c1	none (no result: Efa HMGR inh, Wee1 stabilizer, Runt-SMMHC FRET, Runt-CBFb FRET)
CCC(C)(C)n1nnnc1C(c1ccccc1OC)N1CCN(C(=O)c2ccco2)CC1 (centres undefined)	none (no result: Efa HMGR inh, Wee1 stabilizer, Runt-SMMHC FRET, Runt-CBFb FRET)
Nc1nc(NCc2ccco2)nc(N2CCCCC2)c1[N+](=O)[O-]	none
O=C(CCC(=O)N/N=C/c1ccc(Br)s1)NCc1ccccc1	none
Cc1ccc(-c2nn(-c3ccc(F)cc3)cc2C(=O)N(C)CC(=O)Nc2ccc(N3CCOCC3)cc2)cc1	none (no result: Efa HMGR inh, Wee1 stabilizer, Runt-SMMHC FRET, PHOSPHO1 inh, Runt-CBFb FRET)
CC(=O)N(Cc1cccnc1)c1cccc(-c2nc3ccccc3s2)c1	PHOSPHO1 inh 66
COc1ccc2cc(C(c3nnnn3Cc3ccccc3)N3CCCCCC3)c(=O)[nH]c2c1 (centres undefined)	PHOSPHO1 inh 94 (no result: Efa HMGR inh)
CC(NC(=O)C(=O)NCCc1c[nH]c2ccccc12)c1ccccc1 (centres undefined)	RanGTP-Impb inh inconclusive (no result: Efa HMGR inh, Wee1 stabilizer, Runt-SMMHC FRET, Runt-CBFb FRET)
CCCCn1c(-c2cccnc2)n[nH]c1=S	none
O=C(Nc1cccs1)Nc1ccc(F)cc1F	Wee1 stabilizer 9.0
CC(=O)NCCOc1nc(N(C)C)nc(N2CCCCC2)n1	none
COc1ccc(C(=O)c2sc3nc(-c4ccccc4)ccc3c2N)cc1OC	PHOSPHO1 inh 88
COc1ccc2c(c1)c(C(=O)N/N=C/c1cn(C)c3ccccc13)c(C)n2C	Wee1 stabilizer 9.4 (no result: Efa HMGR inh)
CCOC(=O)Nc1ccc2c(c1)N(C(=O)CN1CCN(C)CC1)c1ccccc1CC2	none (no result: Efa HMGR inh, Wee1 stabilizer, Runt-SMMHC FRET, Runt-CBFb FRET)
CN(Cc1nc(Cc2ccccc2F)no1)[C@@H]1CS(=O)(=O)C[C@H]1O	none
Cc1ccc(-c2nnc(SCC(=O)N3CCOCC3)nc2-c2ccc(C)cc2)cc1	PHOSPHO1 inh 68
CCn1c(-c2cc(-c3ccccc3)sc2N)n[nH]c1=S	PHOSPHO1 inh 77 (no result: Efa HMGR inh)
CC(C)CC(NC(=O)OC(C)(C)C)c1cn([C@@H](CCCCNC(=O)OC(C)(C)C)C(=O)N2CCN(C(=O)OC(C)(C)C)CC2)nn1 (some centres undefined)	Wee1 stabilizer 10
COCCCNc1nc2nonc2nc1N1CCC(C(C)N2CCOCC2)CC1 (centres undefined)	PHOSPHO1 inh 69.8
Cc1cccn2c(=O)c3cc(C#N)c(=NC(=O)c4ccncc4)n(CCCOC(C)C)c3nc12	RanGTP-Impb inh 140, PHOSPHO1 inh 96, Runt-CBFb FRET 97
CCOC(=O)c1c(OCC)[nH]c2c1cc(O)c1ccccc12	PHOSPHO1 inh 67
CCOC(=O)Nc1ccc2c(c1)N(C(=O)N1CCN(C)CC1)c1ccccc1CC2	Efa HMGR inh 13
COc1ccc(C(=O)NC2CC2)cc1OC1CCN(Cc2ccc(F)cc2F)CC1	none (no result: Efa HMGR inh, Wee1 stabilizer, Runt-SMMHC FRET, Runt-CBFb FRET)
CCn1nc(C)cc1C(=O)N(C)C1CCCN(Cc2ccccc2F)C1 (centres undefined)	none (no result: Efa HMGR inh, Wee1 stabilizer, Runt-SMMHC FRET, Runt-CBFb FRET)
Cc1c(CCC(=O)O)c(=O)oc2cc(O)ccc12	Runt-SMMHC FRET 75
C(=C\c1nccc2c1[nH]c1ccccc12)/c1ccccc1	Runt-SMMHC FRET 80 (no result: Efa HMGR inh)
COc1ccc(C)cc1NC(=O)C1CCN(S(=O)(=O)c2cccs2)CC1	none (no result: Efa HMGR inh, Wee1 stabilizer, Runt-SMMHC FRET, Runt-CBFb FRET)
Cc1cc(=O)[nH]c(Nc2ccccc2C)n1	none (no result: Efa HMGR inh, Wee1 stabilizer, Runt-SMMHC FRET, Runt-CBFb FRET)
O=C(NCCCNC(=O)c1cc(Cl)ccc1Cl)c1ccccn1	none (no result: Efa HMGR inh, Wee1 stabilizer, Runt-SMMHC FRET, Runt-CBFb FRET)
O=C1CSC(c2ccccc2O)N1Cc1ccccc1 (centres undefined)	none (no result: Efa HMGR inh, Wee1 stabilizer, Runt-SMMHC FRET, Runt-CBFb FRET)
COc1ccc(-c2cc(=O)c3c(OC)c(OC)c(OC)c(OC)c3o2)cc1OC	none
S=C(Nc1cccc2ccccc12)NN1CCOCC1	PHOSPHO1 inh 94
O=C(CCCCCBr)N1CCC(CC2CC(c3cccc(Br)c3)=NO2)(C(=O)NCC2CCCCC2)CC1 (centres undefined)	none (no result: Efa HMGR inh, Wee1 stabilizer, Runt-SMMHC FRET, Runt-CBFb FRET)
COc1cc(/C=C/c2nnc3c4ccccc4ncn23)cc(OC)c1OC	none
CSc1nc(-c2ccccc2)nc(N2CCN(C)CC2)c1C(C)=O	RanGTP-Impb inh 70
C=CCn1cnc2c(nnn2-c2ccc(Cl)cc2)c1=O	Efa HMGR inh 16
COc1ccccc1CN(C)C(=O)c1cc(-c2cccs2)nc2ccccc12	none (no result: Efa HMGR inh, Wee1 stabilizer, Runt-SMMHC FRET, Runt-CBFb FRET)
CCn1c(-c2ccc(C)cc2)n[nH]c1=S	PHOSPHO1 inh 100
O=C(CSc1nccn1-c1ccc(Cl)cc1)NCc1ccc2c(c1)OCO2	PHOSPHO1 inh 68.4
CCOC(=O)CSc1nc(N2CCOCC2)c2c(c1C#N)CC(C)(C)OC2	none (no result: Efa HMGR inh, Wee1 stabilizer, Runt-SMMHC FRET, Runt-CBFb FRET)

Screening results (PubChem)
